Assay results reported in ChEMBL document CHEMBL1121612, “Ivermectin, a new broad-spectrum antiparasitic agent” (1980).

Experiments:
Type in all cases: functional
[1] = system: Ovis aries; assay: Activity against adult gastrointestinal helminths of experimentally infected sheep on oral administration of Trichostrongylus axei at 3.0 mg/kg.
Summary of the method: (§1)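 Sheep were given the compound orally, each at one dose, with concurrent experimental infections of six adult gastrointestinal nematode species. Efficacy against adult worms was recorded as a categorical score for each species.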

[2] = system: Ovis aries; assay: Activity against adult gastrointestinal helminths of experimentally infected sheep on oral administration of Oesophagostomum columbianum at 3.0 mg/kg.; summary of the method: as §1
[3] = system: Ovis aries; assay: Activity against adult gastrointestinal helminths of experimentally infected sheep on oral administration of Ostertagia circumcincta at 3.0 mg/kg; 75-90; summary of the method: as §1
[4] = system: Ovis aries; assay: Activity against adult gastrointestinal helminths of experimentally infected sheep on oral administration of Trichostrongylus colubriformis at 3.0 mg/kg.
Summary of the method: (§2)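 Sheep were given the compound orally, each at one dose, with experimental infections of six gastrointestinal nematode species. The Haemonchus contortus and Trichostrongylus colubriformis strains were benzimidazole-resistant. Efficacy against adult worms was recorded as a categorical score.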

[5] = system: Ovis aries; assay: Activity against adult gastrointestinal helminths of experimentally infected sheep on oral administration of Haemonchus contortus at 3.0 mg/kg; 50-74; summary of the method: as §2
[6] = system: Ovis aries; assay: Activity against adult gastrointestinal helminths of experimentally infected sheep on oral administration of Cooperia species at 3.0 mg/kg; 50-74; summary of the method: as §1
[7] = system: Ovis aries; assay: Activity against adult gastrointestinal helminths of experimentally infected sheep on oral administration of Oesophagostomum columbianum at 0.2 mg/kg.; summary of the method: as §1
[8] = system: Ovis aries; assay: Activity against adult gastrointestinal helminths of experimentally infected sheep on oral administration of Ostertagia circumcincta at 0.2 mg/kg.; summary of the method: as §1
[9] = system: Ovis aries; assay: Activity against adult gastrointestinal helminths of experimentally infected sheep on oral administration of Trichostrongylus colubriformis at 0.2 mg/kg.; summary of the method: as §2
[10] = system: Ovis aries; assay: Activity against adult gastrointestinal helminths of experimentally infected sheep on oral administration of Trichostrongylus axei at 0.2 mg/kg; 50-74; summary of the method: as §1
[11] = system: Ovis aries; assay: Activity against adult gastrointestinal helminths of experimentally infected sheep on oral administration of Haemonchus contortus at 0.2 mg/kg.; summary of the method: as §2
[12] = system: Ovis aries; assay: Activity against adult gastrointestinal helminths of experimentally infected sheep on oral administration of Cooperia species at 0.2 mg/kg.; summary of the method: as §1
[13] = system: Ovis aries; assay: Activity against adult gastrointestinal helminths of experimentally infected sheep on oral administration of Oesophagostomum columbianum at 0.3 mg/kg.; summary of the method: as §1
[14] = system: Ovis aries; assay: Activity against adult gastrointestinal helminths of experimentally infected sheep on oral administration of Ostertagia circumcincta at 0.3 mg/kg.; summary of the method: as §1
[15] = system: Ovis aries; assay: Activity against adult gastrointestinal helminths of experimentally infected sheep on oral administration of Trichostrongylus colubriformis at 0.3 mg/kg.; summary of the method: as §2
[16] = system: Ovis aries; assay: Activity against adult gastrointestinal helminths of experimentally infected sheep on oral administration of Trichostrongylus axei at 0.3 mg/kg.; summary of the method: as §1
[17] = system: Ovis aries; assay: Activity against adult gastrointestinal helminths of experimentally infected sheep on oral administration of Haemonchus contortus at 0.3 mg/kg.; summary of the method: as §2
[18] = system: Ovis aries; assay: Activity against adult gastrointestinal helminths of experimentally infected sheep on oral administration of Cooperia species at 0.3 mg/kg; 75-90; summary of the method: as §1
[19] = system: Ovis aries; assay: Activity against adult gastrointestinal helminths of experimentally infected sheep on oral administration of Ostertagia circumcincta at 0.3 mg/kg; 75-90; summary of the method: as §1
[20] = system: Ovis aries; assay: Activity against adult gastrointestinal helminths of experimentally infected sheep on oral administration of Trichostrongylus colubriformis at 0.3 mg/kg; 50-74; summary of the method: as §2
[21] = system: Ovis aries; assay: Activity against adult gastrointestinal helminths of experimentally infected sheep on oral administration of Cooperia species at 0.3 mg/kg.; summary of the method: as §1
[22] = system: Ovis aries; assay: Activity against adult gastrointestinal helminths of experimentally infected sheep on oral administration of Ostertagia circumcincta at 0.05 mg/kg.
[23] = system: Ovis aries; assay: Activity against adult gastrointestinal helminths of experimentally infected sheep on oral administration of Trichostrongylus colubriformis at 0.05 mg/kg.
Summary of the method: (§3)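 Sheep were experimentally infected with benzimidazole-resistant isolates of this species among six gastrointestinal helminths and dosed orally. Efficacy against the adult worms was scored per species.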

[24] = system: Ovis aries; assay: Activity against adult gastrointestinal helminths of experimentally infected sheep on oral administration of Trichostrongylus axei at 0.05 mg/kg.
[25] = system: Ovis aries; assay: Activity against adult gastrointestinal helminths of experimentally infected sheep on oral administration of Oesophagostomum columbianum at 0.05 mg/kg.
[26] = system: Ovis aries; assay: Activity against adult gastrointestinal helminths of experimentally infected sheep on oral administration of Cooperia species at 0.05 mg/kg.
[27] = system: Ovis aries; assay: Activity against adult gastrointestinal helminths of experimentally infected sheep on oral administration of Haemonchus contortus at 0.05 mg/kg.; summary of the method: as §3
[28] = system: Ovis aries; assay: Activity against adult gastrointestinal helminths of experimentally infected sheep on oral administration of Oesophagostomum columbianum at 0.1 mg/kg.; summary of the method: as §1
[29] = system: Ovis aries; assay: Activity against adult gastrointestinal helminths of experimentally infected sheep on oral administration of Ostertagia circumcincta at 0.1 mg/kg; 75-90; summary of the method: as §1
[30] = system: Ovis aries; assay: Activity against adult gastrointestinal helminths of experimentally infected sheep on oral administration of Trichostrongylus colubriformis at 0.1 mg/kg.; summary of the method: as §2
[31] = system: Ovis aries; assay: Activity against adult gastrointestinal helminths of experimentally infected sheep on oral administration of Trichostrongylus axei at 0.1 mg/kg.; summary of the method: as §1
[32] = system: Ovis aries; assay: Activity against adult gastrointestinal helminths of experimentally infected sheep on oral administration of Haemonchus contortus at 0.1 mg/kg; 75-90; summary of the method: as §2
[33] = system: Ovis aries; assay: Activity against adult gastrointestinal helminths of experimentally infected sheep on oral administration of Cooperia species at 0.1 mg/kg; 75-90; summary of the method: as §1
[34] = system: Ovis aries; assay: Activity against adult gastrointestinal helminths of experimentally infected sheep on oral administration of Ostertagia circumcincta at 0.1 mg/kg.; summary of the method: as §1
[35] = system: Ovis aries; assay: Activity against adult gastrointestinal helminths of experimentally infected sheep on oral administration of Cooperia species at 0.1 mg/kg.; summary of the method: as §1
[36] = system: Ovis aries; assay: Activity against adult gastrointestinal helminths of experimentally infected sheep on oral administration of Haemonchus contortus at 0.1 mg/kg.; summary of the method: as §2
[37] = system: Ovis aries; assay: Activity against adult gastrointestinal helminths of experimentally infected sheep on oral administration of Oesophagostomum columbianum at 0.15 mg/kg.; summary of the method: as §1
[38] = system: Ovis aries; assay: Activity against adult gastrointestinal helminths of experimentally infected sheep on oral administration of Ostertagia circumcincta at 0.15 mg/kg; 75-90; summary of the method: as §1
[39] = system: Ovis aries; assay: Activity against adult gastrointestinal helminths of experimentally infected sheep on oral administration of Trichostrongylus colubriformis at 0.15 mg/kg.; summary of the method: as §2
[40] = system: Ovis aries; assay: Activity against adult gastrointestinal helminths of experimentally infected sheep on oral administration of Trichostrongylus axei at 0.15 mg/kg.; summary of the method: as §1
[41] = system: Ovis aries; assay: Activity against adult gastrointestinal helminths of experimentally infected sheep on oral administration of Haemonchus contortus at 0.15 mg/kg 75-90; summary of the method: as §2
[42] = system: Ovis aries; assay: Activity against adult gastrointestinal helminths of experimentally infected sheep on oral administration of Cooperia species at 0.15 mg/kg.; summary of the method: as §1
[43] = system: Ovis aries; assay: Activity against adult gastrointestinal helminths of experimentally infected sheep on oral administration of Trichostrongylus axei at 0.2 mg/kg.; summary of the method: as §1

CC1=C[C@H]2C(=O)O[C@H]3C[C@@H](C/C=C(\C)[C@@H](O)[C@@H](C)/C=C/C=C4\CO[C@H]([C@@H]1O)[C@@]42O)O[C@@]1(CC[C@H](C)[C@@H](C(C)C)O1)C3
Efficacy [1]: >90%
Efficacy [2]: >90%
Efficacy [3]: 75%
Efficacy [4]: >90%
Efficacy [5]: 50%
Efficacy [6]: 50%

CO[C@H]1C[C@H](O[C@H]2[C@H](C)O[C@@H](O[C@@H]3/C(C)=C/C[C@@H]4C[C@@H](C[C@]5(CC[C@H](C)[C@@H](C(C)C)O5)O4)OC(=O)[C@@H]4CC(C)[C@@H](O)[C@H]5OC/C(=C\C=C\[C@@H]3C)[C@]54O)C[C@@H]2OC)O[C@@H](C)[C@@H]1O (stereo not given in full)
Efficacy [7]: >90%
Efficacy [8]: <50%
Efficacy [9]: <50%
Efficacy [10]: 50%
Efficacy [11]: <50%
Efficacy [12]: <50%

CO[C@H]1C[C@H](O[C@@H]2/C(C)=C/C[C@@H]3C[C@@H](C[C@]4(CC[C@H](C)[C@@H](C(C)C)O4)O3)OC(=O)[C@@H]3C=C(C)[C@@H](O)[C@H]4OC/C(=C\C=C\[C@@H]2C)[C@]43O)O[C@@H](C)[C@@H]1O
Efficacy [13]: >90%
Efficacy [14]: >90%
Efficacy [15]: >90%
Efficacy [16]: >90%
Efficacy [17]: >90%
Efficacy [18]: 75%

CC[C@H](C)[C@H]1O[C@]2(CC[C@@H]1C)C[C@@H]1C[C@@H](C/C=C(\C)[C@@H](O[C@H]3C[C@H](OC)[C@@H](O[C@H]4C[C@H](OC)[C@@H](O)[C@H](C)O4)[C@H](C)O3)[C@@H](C)/C=C/C=C3\CO[C@@H]4[C@H](OC)C(C)=C[C@@H](C(=O)O1)[C@]34O)O2
Efficacy [13]: >90%
Efficacy [19]: 75%
Efficacy [20]: 50%
Efficacy [16]: <50%
Efficacy [17]: >90%
Efficacy [21]: <50%

CC[C@H](C)[C@H]1O[C@]2(C=C[C@@H]1C)C[C@@H]1C[C@@H](C/C=C(\C)[C@@H](O[C@H]3C[C@H](OC)[C@@H](O[C@H]4C[C@H](OC)[C@@H](O)[C@H](C)O4)[C@H](C)O3)[C@@H](C)/C=C/C=C3\CO[C@@H]4[C@H](O)C(C)=C[C@@H](C(=O)O1)[C@]34O)O2 [ABAMECTIN COMPONENT B1A]
Efficacy [22]: >90%
Efficacy [23]: >90%
Efficacy [24]: >90%
Efficacy [25]: >90%
Efficacy [26]: >90%
Efficacy [27]: >90%

CC[C@H](C)[C@H]1O[C@]2(C=C[C@@H]1C)C[C@@H]1C[C@@H](C/C=C(\C)[C@@H](OC3CC(OC)C(OC4CC(OC)C(O)C(C)O4)C(C)O3)[C@@H](C)/C=C/C=C3\CO[C@@H]4[C@H](OC)C(C)=C[C@@H](C(=O)O1)[C@]34O)O2 (stereo not given in full) [AVERMECTIN A1]
Efficacy [28]: <50%
Efficacy [29]: 75%
Efficacy [30]: <50%
Efficacy [31]: <50%
Efficacy [32]: 75%
Efficacy [33]: 75%

CC[C@H](C)[C@H]1O[C@]2(CC(O)[C@@H]1C)C[C@@H]1C[C@@H](C/C=C(\C)[C@@H](OC3CC(OC)C(OC4CC(OC)C(O)C(C)O4)C(C)O3)[C@@H](C)/C=C/C=C3\CO[C@@H]4[C@H](OC)C(C)=C[C@@H](C(=O)O1)[C@]34O)O2 (stereo not given in full) [AVERMECTIN A2]
Efficacy [28]: >90%
Efficacy [34]: >90%
Efficacy [30]: >90%
Efficacy [31]: >90%
Efficacy [35]: <50%
Efficacy [36]: >90%

COC1CC(O[C@@H]2/C(C)=C/C[C@@H]3C[C@@H](C[C@]4(C=C[C@H](C)[C@@H](C(C)C)O4)O3)OC(=O)[C@@H]3C=C(C)[C@@H](O)[C@H]4OC/C(=C\C=C\[C@@H]2C)[C@]43O)OC(C)C1O (stereo not given in full) [AVERMECTIN B1 MONOSACCHARIDE]
Efficacy [37]: <50%
Efficacy [38]: 75%
Efficacy [39]: >90%
Efficacy [40]: >90%
Efficacy [41]: 75%
Efficacy [42]: >90%

COC1CC(O[C@@H]2/C(C)=C/C[C@@H]3C[C@@H](C[C@]4(CC(O)[C@H](C)[C@@H](C(C)C)O4)O3)OC(=O)[C@@H]3C=C(C)[C@@H](O)[C@H]4OC/C(=C\C=C\[C@@H]2C)[C@]43O)OC(C)C1O (stereo not given in full) [AVERMECTIN B2 MONOSACCHARIDE]
Efficacy [7]: >90%
Efficacy [8]: 50%
Efficacy [9]: >90%
Efficacy [43]: >90%
Efficacy [11]: 50%
Efficacy [12]: >90%

COC1CC(OC2C(C)OC(O[C@@H]3/C(C)=C/C[C@@H]4C[C@@H](C[C@]5(CC(O)[C@H](C)[C@@H](C(C)C)O5)O4)OC(=O)[C@@H]4C=C(C)[C@@H](O)[C@H]5OC/C(=C\C=C\[C@@H]3C)[C@]54O)CC2OC)OC(C)C1O (stereo not given in full) [AVERMECTIN B2]
Efficacy [28]: >90%
Efficacy [34]: >90%
Efficacy [30]: >90%
Efficacy [31]: >90%
Efficacy [35]: >90%
Efficacy [36]: <50%
